Results on 20 compounds are retold here after ChEMBL document CHEMBL3352199, “Biological evaluation of halogenated thiazolo[3,2-a]pyrimidin-3-one carboxylic acid derivatives targeting the YycG histidine kinase” (Eur J Med Chem, 2014).

Data set [1] can be described thus: Hemolytic activity in human erythrocytes at 100 uM after 1 hr by spectrophotometry. It counts as ADME, cell-based. The following applies: erythrocyte, 50 µM, in the assay text read “50 uM” for “100 uM”. The procedure, abridged:
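Healthy human erythrocytes exposed to compounds. After incubation, centrifuged at 350 × g for 10 min, and hemolysis read as supernatant absorbance at 570 nm. DMSO (0.1%) served as negative control and Triton X-100 (1%) as positive control.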

Another data set relates to Escherichia coli. Nature of the data set: Antimicrobial activity against Escherichia coli ATCC 25922 after 12 to 16 hrs by broth micro-dilution method. It counts as functional. A digest of the protocol: (§1)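 Broth micro-dilution in tubes per CLSI. Serial twofold dilutions in Mueller-Hinton broth, top final concentration 200. The inoculum was 6 h cultures adjusted to 0.5 McFarland. Incubated 37 °C 12–16 h. MIC is the lowest concentration with no visible growth by eye. Growth control (no drug) and sterility control (uninoculated broth) were included.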
Background: In broth dilution the organism is exposed to a series of concentrations in liquid medium.

For another data set, the system named is Shigella flexneri. Nature of the data set: Antimicrobial activity against Shigella flexneri 301 after 12 to 16 hrs by broth micro-dilution method. Format: functional. The procedure, abridged: as §1
Data set [2] concerns Staphylococcus epidermidis. Nature of the data set: Antimicrobial activity against Staphylococcus epidermidis ATCC 35984 after 12 to 16 hrs by broth micro-dilution method. It counts as functional. The procedure, abridged:
as §1

Data set [3] has as its system Staphylococcus epidermidis. Nature of the data set: Antimicrobial activity against Staphylococcus epidermidis ATCC 12228 after 12 to 16 hrs by broth micro-dilution method. It counts as functional. A digest of the protocol: as §1
Data set [4] deals with Staphylococcus epidermidis. Nature of the data set: Antibiofilm activity against Staphylococcus epidermidis ATCC 35984 at 50 uM after 18 hrs by crystal violet staining method. Format: functional, organism-based. A digest of the protocol: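 S. epidermidis ATCC35984 suspension seeded in microtiter wells, 37 °C 6 h to form young biofilm. PBS-washed ×4, then fresh TSB with graded compound dilutions, 37 °C 18 h. Washed, methanol-fixed 15 min, air-dried, crystal violet stained, OD570 read. Cut-off ODc = mean OD570 of negative control + 3×SD (0.28); triplicate.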

The test system of the next data set is Staphylococcus aureus. Nature of the data set: Antimicrobial activity against Staphylococcus aureus ATCC 25923 after 12 to 16 hrs by broth micro-dilution method. It counts as functional. A digest of the protocol: as §1
Data set [5] can be described thus: Inhibition of recombinant YycG kinase HK domain autophosphorylation activity (unknown origin) expressed in Escherichia coli BL21 (DE3) preincubated for 30 mins by ATP-Luminescence assay. The procedure, abridged:
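YycG HATPase_c + HisKA domains, expressed in E. coli BL21(DE3), purified on Ni-NTA. Protein at 0.13 mmol/L pre-incubated with serial compound dilutions in 40 mmol/L Tris pH 8.0, 20 mmol/L MgCl₂, 0.1 mg/mL BSA, 25 °C 30 min. ATP 4 mmol/L added, 30 min at 25 °C. Remaining ATP measured by Kinase-Glo luminescence. IC50 fitted from phosphorylation-inhibition rates.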

Structures are written as SMILES. ≈ marks a conversion by molar mass, not a printed value. Calls of active or inactive are those of the source.

For orientation: MIC means the smallest concentration in the dilution series that meets the test's criterion for growth inhibition. Lower therefore signals a more susceptible organism. One may read the IC50 as the midpoint of a concentration-inhibition curve.

Turning to `CCOC(=O)C1=C(C)N=c2s/c(=C\c3ccc(OCC(=O)O)cc3)c(=O)n2C1c1ccc(OC)cc1` (configuration not stated), in data set [1], the Activity entry is given as “Non-toxic”. Besides, the MIC was more than 200 µM in the data set on Escherichia coli, more than 200 µM in the data set on Shigella flexneri, 50 µM (≈ 25.4 µg/mL) in data set [2] and 50 µM (≈ 25.4 µg/mL) in data set [3]. Moreover, in data set [4], the outcome was inactive.

On to `O=C(O)c1cccc(-c2ccc(/C=c3\sc4n(c3=O)C(c3ccc(Cl)cc3)C=C(c3ccccc3)N=4)o2)c1` (configuration not stated), for which the Activity entry in data set [1] is listed as “Non-toxic”. Moreover, the MIC was more than 200 µM in the data set with Escherichia coli; 3.12 µM (≈ 1.68 µg/mL) in the data set with Staphylococcus aureus; more than 200 µM in the data set with Shigella flexneri; 1.56 µM (≈ 0.841 µg/mL) in data set [2]; 6.25 µM (≈ 3.37 µg/mL) in data set [3]. Besides, in data set [4], the outcome was Active. In data set [5], the IC50 was 55.6 µM.

For `CCOC(=O)C1=C(c2ccccc2)N=c2s/c(=C\c3ccc(-c4ccc(C(=O)O)cc4)o3)c(=O)n2C1c1ccc(F)cc1` (configuration not stated), in data set [1], the Activity result is reported as “Non-toxic”. The MIC is more than 200 µM in the data set on Escherichia coli; 6.25 µM (≈ 3.72 µg/mL) against Staphylococcus aureus; more than 200 µM with Shigella flexneri; 6.25 µM (≈ 3.72 µg/mL) in data set [2]; 6.25 µM (≈ 3.72 µg/mL) in data set [3]. In addition, the result in data set [4] was Active.

Regarding `CCOC(=O)C1=C(C)N=c2s/c(=C\c3ccc(OCC(=O)O)c(OC)c3)c(=O)n2C1c1ccc(OC)cc1` (configuration not stated), the MIC was more than 200 µM in the data set on Escherichia coli, more than 200 µM with Shigella flexneri, 50 µM (≈ 26.9 µg/mL) in data set [2] and 50 µM (≈ 26.9 µg/mL) in data set [3]. The result in data set [4] was inactive.

On to `CCOC(=O)C1=C(c2ccccc2)N=c2s/c(=C\c3ccc(-c4cccc(C(=O)O)c4)o3)c(=O)n2C1c1ccccc1` (configuration not stated), for which, in data set [1], the Activity result is on record as “Non-toxic”. The MIC with Escherichia coli was more than 200 µM; in the data set with Shigella flexneri it was more than 200 µM; in data set [2], 200 µM (≈ 115 µg/mL); in data set [3], 200 µM (≈ 115 µg/mL). In data set [4], the result was inactive.

In the case of `CCOC(=O)C1=C(c2ccccc2)N=c2s/c(=C\c3ccc(-c4cccc(C(=O)O)c4)o3)c(=O)n2C1c1ccc(Cl)cc1` (configuration not stated), the Activity entry in data set [1] is “Non-toxic”. The minimal inhibitory concentration (MIC) was more than 200 µM in the data set on Escherichia coli; 6.25 µM (≈ 3.82 µg/mL) against Staphylococcus aureus; more than 200 µM in the data set on Shigella flexneri; 1.56 µM (≈ 0.953 µg/mL) in data set [2]; 3.12 µM (≈ 1.91 µg/mL) in data set [3]. The result in data set [4] was Active. In addition, the IC50 in data set [5] amounted to 12.7 µM.

On to `COc1ccc(C2C=C(c3ccccc3)N=c3s/c(=C\c4ccc(-c5cccc(C(=O)O)c5)o4)c(=O)n32)cc1` (configuration not stated), for which, in data set [1], the Activity result is “Non-toxic”. In addition, the MIC was more than 200 µM against Escherichia coli; 6.25 µM (≈ 3.34 µg/mL) with Staphylococcus aureus; more than 200 µM against Shigella flexneri; 1.56 µM (≈ 0.834 µg/mL) in data set [2]; 6.25 µM (≈ 3.34 µg/mL) in data set [3]. Also, the result in data set [4] was inactive. For the same compound, in data set [5], the IC50 was found to be 49.9 µM.

Regarding `CCOC(=O)C1=C(c2ccccc2)N=c2s/c(=C\c3ccc(OCC(=O)O)c(OC)c3)c(=O)n2C1c1ccc(Cl)cc1` (configuration not stated), the MIC is more than 200 µM in the data set with Escherichia coli, more than 200 µM against Shigella flexneri, 200 µM (≈ 121 µg/mL) in data set [2] and 200 µM (≈ 121 µg/mL) in data set [3]. In data set [4], the outcome was inactive.

Take `CCOC(=O)C1=C(C)N=c2s/c(=C\c3ccc(OCC(=O)O)cc3)c(=O)n2C1c1ccc(Cl)cc1` (configuration not stated): in data set [1], the Activity result is recorded as “Non-toxic”. In addition, the MIC was more than 200 µM in the data set with Escherichia coli, more than 200 µM with Shigella flexneri, 200 µM (≈ 103 µg/mL) in data set [2] and 200 µM (≈ 103 µg/mL) in data set [3]. Besides, the outcome in data set [4] was inactive.

In the case of `CCOC(=O)C1=C(c2ccccc2)N=c2s/c(=C\c3ccc(-c4ccc(C(=O)O)cc4)o3)c(=O)n2C1c1ccc(OC)cc1` (configuration not stated), in data set [1], the Activity entry is on record as “Non-toxic”. The minimum inhibitory concentration (MIC) is more than 200 µM in the data set on Escherichia coli, more than 200 µM against Shigella flexneri, 6.25 µM (≈ 3.79 µg/mL) in data set [2] and 6.25 µM (≈ 3.79 µg/mL) in data set [3]. In addition, the outcome in data set [4] was inactive.

For `CCOC(=O)C1=C(c2ccccc2)N=c2s/c(=C\c3ccc(-c4cccc(C(=O)O)c4)o3)c(=O)n2C1c1ccc(O)cc1` (configuration not stated), the Activity result in data set [1] is “Non-toxic”. Moreover, the MIC against Escherichia coli was more than 200 µM; against Shigella flexneri it was more than 200 µM; in data set [2] it was 50 µM (≈ 29.6 µg/mL); in data set [3], 50 µM (≈ 29.6 µg/mL). Also, the outcome in data set [4] was inactive.

As to `CCOC(=O)C1=C(C)N=c2s/c(=C\c3ccc(-c4cccc(C(=O)O)c4)o3)c(=O)n2C1c1ccc(OC)cc1` (configuration not stated), in data set [1], the Activity result is recorded as “Non-toxic”. Moreover, the MIC against Escherichia coli is more than 200 µM; with Shigella flexneri, more than 200 µM; in data set [2], 6.25 µM (≈ 3.4 µg/mL). In data set [4], the result was inactive.

`CCOC(=O)C1=C(c2ccccc2)N=c2s/c(=C\c3ccc(-c4cccc(C(=O)O)c4)o3)c(=O)n2C1c1ccc(F)cc1` (configuration not stated): the Activity entry in data set [1] is listed as “Non-toxic”. The MIC was more than 200 µM with Escherichia coli; 6.25 µM (≈ 3.72 µg/mL) with Staphylococcus aureus; more than 200 µM in the data set with Shigella flexneri; 6.25 µM (≈ 3.72 µg/mL) in data set [2]; 3.12 µM (≈ 1.86 µg/mL) in data set [3]. Besides, the outcome in data set [4] was Active.

On to `CCOC(=O)C1=C(c2ccccc2)N=c2s/c(=C\c3ccc(-c4ccc(C(=O)O)cc4)o3)c(=O)n2C1c1ccc(Cl)cc1` (configuration not stated), for which, in data set [1], the Activity result is “Non-toxic”. Also, the MIC against Escherichia coli was more than 200 µM; against Staphylococcus aureus it was 6.25 µM (≈ 3.82 µg/mL); in the data set with Shigella flexneri, more than 200 µM; in data set [2], 6.25 µM (≈ 3.82 µg/mL); in data set [3] it was 3.12 µM (≈ 1.91 µg/mL). For the same compound, the outcome in data set [4] was Active.

For the compound `O=C(O)c1cccc(-c2ccc(/C=c3\sc4n(c3=O)C(c3ccc(F)cc3)C=C(c3ccccc3)N=4)o2)c1` (configuration not stated), the Activity result in data set [1] is “Non-toxic”. Also, the MIC is more than 200 µM against Escherichia coli; 6.25 µM (≈ 3.27 µg/mL) in the data set on Staphylococcus aureus; more than 200 µM with Shigella flexneri; 6.25 µM (≈ 3.27 µg/mL) in data set [2]; 3.12 µM (≈ 1.63 µg/mL) in data set [3]. In addition, the result in data set [4] was Active.

As for `CCOC(=O)C1=C(c2ccccc2)N=c2s/c(=C\c3ccc(-c4cccc(C(=O)O)c4)o3)c(=O)n2C1c1ccc(OC)cc1` (configuration not stated), in data set [1], the Activity entry was “Non-toxic”. The MIC in the data set with Escherichia coli was more than 200 µM; in the data set with Shigella flexneri, more than 200 µM; in data set [2], 3.12 µM (≈ 1.9 µg/mL); in data set [3], 3.12 µM (≈ 1.9 µg/mL). Further, the result in data set [4] was Active.

Turning to `Cc1nnc(SCC2=C(C(=O)O)N3C(=O)[C@@H](NC(=O)Cn4cnnn4)[C@H]3SC2)s1` [CEFAZOLIN], the MIC (in the data set on Staphylococcus aureus; in data set [2]; in data set [3]) was 17.6 µM (≈ 8 µg/mL) in each case.

Regarding `CCOC(=O)C1=C(c2ccccc2)N=c2s/c(=C\c3ccc(-c4cccc(C(=O)O)c4)o3)c(=O)n2C1c1ccc([N+](=O)[O-])cc1` (configuration not stated), the Activity entry in data set [1] is recorded as “Non-toxic”. Besides, the minimal inhibitory concentration (MIC) against Escherichia coli was more than 200 µM; against Staphylococcus aureus, 25 µM (≈ 15.5 µg/mL); against Shigella flexneri, more than 200 µM; in data set [2] it was 1.56 µM (≈ 0.97 µg/mL); in data set [3] it was 3.12 µM (≈ 1.94 µg/mL). The result in data set [4] was inactive.

Turning to `CCOC(=O)C1=C(c2ccccc2)N=c2s/c(=C\c3ccc(-c4cccc(C(=O)O)c4)o3)c(=O)n2C1c1ccc2c(c1)OCO2` (configuration not stated), the Activity result in data set [1] is on record as “Non-toxic”. The MIC is more than 200 µM in the data set with Escherichia coli; 6.25 µM (≈ 3.88 µg/mL) with Staphylococcus aureus; more than 200 µM against Shigella flexneri; 6.25 µM (≈ 3.88 µg/mL) in data set [2]; 6.25 µM (≈ 3.88 µg/mL) in data set [3]. Also, the result in data set [4] was Active. The IC50 in data set [5] was 14 µM.

For `CCOC(=O)C1=C(c2ccccc2)N=c2s/c(=C\c3ccc(OCC(=O)O)cc3)c(=O)n2C1c1ccc(Cl)cc1` (configuration not stated), the Activity result in data set [1] was “Non-toxic”. The MIC against Escherichia coli was more than 200 µM; with Shigella flexneri, more than 200 µM; in data set [2], 3.12 µM (≈ 1.8 µg/mL); in data set [3], 3.12 µM (≈ 1.8 µg/mL). The result in data set [4] was inactive.
